Screens from PubChem BioAssay.
RBBP9 inh = blocks human serine hydrolase RBBP9; O75884; recombinant RBBP9, FP-Rh probe fluorescence polarization; inhibition, % at 7.94 µM; actives 0.2% (n = 220,000);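 active = inhibition above the campaign mean of all tested compounds plus 3 SD, cut at about 14% in these data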;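 note: plate controls were DMSO wells with RBBP9 for no effect and wells lacking RBBP9 protein for full effect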
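Material: RBBP9 protein. Amount: RBBP9 at 2.5 µM in dispensed solution, before mixing. Schedule: 30 min then 45 min, 25 °C. Medium: Tris buffer pH 8.0, NaCl, Pluronic. Measured by: fluorescence polarization. Measure: percent inhibition from mP, scaled between DMSO and no-protein wells. Replication: one well per compound.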
PAD4 inh = PAD4 (human) enzyme inhibition; inhibition, % at 6.36 µM; AID 485272; recombinant PAD4, RCA probe fluorescence polarization; actives 0.41% (n = 330,000); Q9UM07;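 active = percent inhibition above a cutoff equal to the mean of all tested compounds plus 3 SD, cut at about 15% in these data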;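 note: 0% = PAD4 with RCA probe and DMSO and 100% = probe without PAD4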
Target sequence (Q9UM07 whole entry, looked up): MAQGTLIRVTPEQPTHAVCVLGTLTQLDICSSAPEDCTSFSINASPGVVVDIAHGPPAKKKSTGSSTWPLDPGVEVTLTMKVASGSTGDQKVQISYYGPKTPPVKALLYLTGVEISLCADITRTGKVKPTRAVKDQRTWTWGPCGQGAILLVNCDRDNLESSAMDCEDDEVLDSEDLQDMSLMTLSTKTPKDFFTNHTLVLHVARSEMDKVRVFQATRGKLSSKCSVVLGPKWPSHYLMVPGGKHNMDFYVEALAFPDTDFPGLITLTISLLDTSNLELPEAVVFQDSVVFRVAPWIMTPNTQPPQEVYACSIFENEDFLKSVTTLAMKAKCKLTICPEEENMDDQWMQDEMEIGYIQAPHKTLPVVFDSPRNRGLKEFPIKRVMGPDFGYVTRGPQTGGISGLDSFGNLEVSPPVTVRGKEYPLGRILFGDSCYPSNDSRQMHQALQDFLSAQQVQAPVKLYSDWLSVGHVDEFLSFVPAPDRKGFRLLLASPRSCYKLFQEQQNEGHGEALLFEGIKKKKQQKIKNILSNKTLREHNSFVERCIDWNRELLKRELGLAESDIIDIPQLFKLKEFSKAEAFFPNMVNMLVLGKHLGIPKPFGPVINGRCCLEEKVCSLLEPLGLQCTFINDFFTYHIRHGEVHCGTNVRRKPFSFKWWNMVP
PME-1 inh = blocks human protein phosphatase methylesterase 1; recombinant PME-1, FP-Rh probe fluorescence polarization; inhibition, % at 5.9 µM; actives 0.53% (n = 320,000); AID 2130;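 active = inhibition above the campaign mean of all compounds plus 3 SD, cut at about 26% in these data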;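 note: competitive labeling of PME-1 active site by serine hydrolase directed probe; 0% = PME-1 with DMSO and 100% = wells lacking PME-1 enzyme; inhibitors block probe labeling so polarization falls and inhibition rises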
Fam108B inh = Fam108B inhibition, counter-screen for RBBP9 inhibitors; recombinant Fam108B, FP-Rh probe fluorescence polarization; actives 0.33% (n = 300,000); inhibition, % at 9.51 µM; AID 1947;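 active = inhibition above the screen mean inhibition plus 3 SD, computed separately per campaign, cut at about 18% in these data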;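 note: inhibitors lower polarization as less probe binds the enzyme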
LYPLA1 inh = LYPLA1 (human) inhibition in PME1 counter-screen. recombinant LYPLA1, FP-Rh probe fluorescence polarization. inhibition, % at 5.9 µM. actives 0.16% (n = 320,000). O75608. AID 2174;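 active = inhibition above the mean of all tested compounds plus 3 SD, set per campaign, cut at about 14% in these data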;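 note: inhibitors block serine hydrolase probe labeling of LYPLA1 so polarization falls; 0% = enzyme with DMSO and 100% = wells lacking LYPLA1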
LYPLA2 inh = counter-screen for PME1 inhibitors: inhibitors of human LYPLA2; O95372; recombinant LYPLA2, FP-Rh probe fluorescence polarization; inhibition, % at 5.9 µM; actives 0.38% (n = 320,000); AID 2177;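 active = inhibition above the screen-wide mean plus 3 SD, limit set per campaign, cut at about 26% in these data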;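 note: 0% = LYPLA2 with DMSO and 100% = wells lacking LYPLA2 enzyme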
An asterisk follows results filed as active. Compounds with a hit are over-represented: about 1.3% of the library has one in this group of screens.

What do the screens show for `CCOc1ccc(NC2=NC(C(=O)NCc3ccccc3)CC(=O)N2)cc1` (stereo not drawn)?
RBBP9 inh: -4.6; PAD4 inh: -5.5; PME-1 inh: 1.1; Fam108B inh: 0.8; LYPLA1 inh: -2.9; LYPLA2 inh: -0.3

Results for CCn1c(C)c(/C=N/Nc2nc3ccccc3s2)c2ccccc21 ?
RBBP9 inh: -5.6; PAD4 inh: -3.5; PME-1 inh: 35.3*; Fam108B inh: 5.5; LYPLA1 inh: -16.4; LYPLA2 inh: -12.7

Results for COc1ccc(N2CCN(C(=O)c3ccc(COc4ccc5c(C)cc(=O)oc5c4)cc3)CC2)cc1 ?
RBBP9 inh: 4.4; PAD4 inh: -4.2; PME-1 inh: 0.8; Fam108B inh: 8.5; LYPLA1 inh: 3.6; LYPLA2 inh: 63.1*

What do the screens show for `O=C(N/N=C1/C(=O)c2cccc3cccc1c23)c1ccc(Cl)cc1`?
RBBP9 inh: -2.0; PAD4 inh: 2.4; PME-1 inh: 7.3; Fam108B inh: 9.8; LYPLA1 inh: 5.9; LYPLA2 inh: 31.3*

What do the screens show for `Cc1cccc(-n2nnnc2SCC(=O)Nc2cccc(S(N)(=O)=O)c2)c1`?
RBBP9 inh: -6.2; PAD4 inh: 1.6; PME-1 inh: -11.9; Fam108B inh: 1.8; LYPLA1 inh: -4.2; LYPLA2 inh: -2.9

What do the screens show for `Oc1ccc(Br)cc1-c1nc2cnccn2c1NC1CCCC1`?
RBBP9 inh: -9.2; PAD4 inh: -2.9; PME-1 inh: 26.2*; Fam108B inh: 9.6; LYPLA1 inh: -0.3; LYPLA2 inh: -3.0

How did CCOC(=O)[C@@H]1[C@H]2COc3ccccc3[C@H]2N2C(=O)N(c3cccc(C)c3)C(=O)[C@]12C do in these assays?
PAD4 inh: -2.2

How did O=Nc1c(O)c2ccccc2c2ccccc12 do in these assays?
PAD4 inh: -1.7; PME-1 inh: 35.4*; Fam108B inh: 14.5; LYPLA1 inh: -0.3; LYPLA2 inh: 1.3

What do the screens show for `Cc1cc(C(=O)OCC(=O)Nc2cc(S(=O)(=O)N(C)C)ccc2C)c2ccccc2n1`?
RBBP9 inh: -10.5; PAD4 inh: -0.8; PME-1 inh: 28.3*; Fam108B inh: -0.1; LYPLA1 inh: 0.8; LYPLA2 inh: 2.5

What do the screens show for `CCN(CC)c1ccc(/C=N/N(c2ccccc2)c2ccccc2)c(O)c1`?
RBBP9 inh: -2.2; PAD4 inh: -11.0; PME-1 inh: -4.7; Fam108B inh: -1.3; LYPLA1 inh: -1.7; LYPLA2 inh: -10.5

How did CCOc1cc(C(C(=O)NCC2CCCO2)N(C(=O)Cn2nnc3ccccc32)c2ccccc2C(C)=O)ccc1O (stereo not drawn) do in these assays?
PAD4 inh: 4.6; PME-1 inh: -3.2; Fam108B inh: -2.2; LYPLA1 inh: 0.1; LYPLA2 inh: 4.9

Results for CCCCN(C(=O)CSc1nnc(Nc2ccccc2)s1)c1c(N)n(CCC)c(=O)[nH]c1=O ?
RBBP9 inh: -10.8; PAD4 inh: 20.2*; PME-1 inh: -1.7; Fam108B inh: -11.0; LYPLA1 inh: -3.6; LYPLA2 inh: -10.7

Results for O=C(Cn1cnc2ccccc2c1=O)NCCC(=O)Nc1ccccc1C(F)(F)F ?
PAD4 inh: -2.9; PME-1 inh: -1.0; Fam108B inh: -1.9; LYPLA1 inh: -4.4; LYPLA2 inh: -4.2

How did CN[C@H]1CCc2cc(OC)c(OC)c(OC)c2-c2ccc(N(C)CC(OC)OC)c(=O)cc21 do in these assays?
PAD4 inh: 1.4; PME-1 inh: 0.0; Fam108B inh: 1.2; LYPLA1 inh: 3.6; LYPLA2 inh: 0.8

Results for COc1cccc(CC(=O)N2CCN(c3ccccc3[N+](=O)[O-])CC2)c1 ?
RBBP9 inh: -5.7; PAD4 inh: -7.5; PME-1 inh: -1.9; Fam108B inh: -3.3; LYPLA1 inh: 6.5; LYPLA2 inh: 2.4

What do the screens show for `Cc1ccc(C(=O)N2CCN(c3ccc(NC(=O)c4cccnc4)cc3)CC2)cc1`?
RBBP9 inh: -9.0; PAD4 inh: -0.1; PME-1 inh: -7.6; Fam108B inh: 4.3; LYPLA1 inh: 0.3; LYPLA2 inh: 17.3

How did CCOc1ccc(N=Nc2c(=O)[nH]n3c(=O)cc(C)[nH]c23)cc1 do in these assays?
RBBP9 inh: 31.9*; PAD4 inh: -5.6; PME-1 inh: 4.9; Fam108B inh: -2.4; LYPLA1 inh: 1.6; LYPLA2 inh: 5.8

Results for Cc1ccc2nc(=O)c(NNc3ccccc3)cnc2c1 ?
RBBP9 inh: -7.1; PAD4 inh: -1.6; PME-1 inh: 41.3*; Fam108B inh: 3.7; LYPLA1 inh: -3.0; LYPLA2 inh: -0.6

Results for O=C(O)/C(CC(=O)c1ccc(Cl)cc1)=N/Nc1ccc([N+](=O)[O-])cc1[N+](=O)[O-] ?
PAD4 inh: -4.8; PME-1 inh: 26.5*; Fam108B inh: 12.3; LYPLA1 inh: 0.0; LYPLA2 inh: 20.4

How did CCOC(=O)Cc1csc(NC(=O)c2sc3nc4cc(C)ccc4cc3c2N)n1 do in these assays?
RBBP9 inh: -1.9; PAD4 inh: -4.5; PME-1 inh: 45.7*; Fam108B inh: 3.5; LYPLA1 inh: -1.3; LYPLA2 inh: 0.2

What do the screens show for `O=[N+]([O-])c1ccc(N2CCN(c3ccccc3Cl)CC2)cn1`?
PAD4 inh: 0.8; PME-1 inh: -2.2; Fam108B inh: -0.9; LYPLA1 inh: -3.7; LYPLA2 inh: 6.9

Results for COc1ccc(-c2nnc(SCC(=O)NC(=O)NCc3ccco3)o2)cc1 ?
RBBP9 inh: -11.7; PAD4 inh: 1.8; PME-1 inh: -11.2; Fam108B inh: -0.6; LYPLA1 inh: -2.2; LYPLA2 inh: 1.8

Results for O=C1CC(Nc2ccc3ccccc3c2)C(=O)N1Cc1ccccc1 (stereo not drawn) ?
RBBP9 inh: 0.1; PAD4 inh: 1.2; PME-1 inh: 3.2; Fam108B inh: 4.8; LYPLA1 inh: -1.7; LYPLA2 inh: 1.8

How did CC(C)C[C@H](NC(=O)N1CC(=O)Nc2ccccc21)C(=O)N[C@@H](Cc1ccccc1)C(=O)O do in these assays?
PAD4 inh: -3.2; PME-1 inh: 1.4; Fam108B inh: 1.3; LYPLA1 inh: 2.5; LYPLA2 inh: 7.4

What do the screens show for `Cc1cccc(C)c1NS(=O)(=O)c1ccc(NC(=O)c2ccc(Cl)c([N+](=O)[O-])c2)cc1`?
RBBP9 inh: -16.7; PAD4 inh: 2.1; PME-1 inh: 33.3*; Fam108B inh: -9.8; LYPLA1 inh: -1.4; LYPLA2 inh: -39.4

Results for CC1=NN(c2ccc(C)c(C)c2)C(=O)C1C(c1cccc(O)c1)C1C(=O)N(c2ccc(C)c(C)c2)N=C1C (stereo not drawn) ?
RBBP9 inh: -4.3; PAD4 inh: 76.8*; PME-1 inh: 33.6*; Fam108B inh: 9.8; LYPLA1 inh: -2.2; LYPLA2 inh: 9.8

Results for CCCNC(=O)Cn1nc([N+](=O)[O-])c([N+](=O)[O-])c1C ?
RBBP9 inh: 1.1; PAD4 inh: -3.3; PME-1 inh: 7.1; Fam108B inh: 2.1; LYPLA1 inh: 0.8; LYPLA2 inh: 5.1

How did COc1ccccc1N1CCN(C(=O)c2cc3c(s2)CCC3)CC1 do in these assays?
RBBP9 inh: 2.6; PAD4 inh: -0.7; PME-1 inh: 2.0; Fam108B inh: -0.1; LYPLA1 inh: -2.8; LYPLA2 inh: -0.2
